Compound activity from PubChem.
CHT block = human CHT choline transport inhibition. Q9GZV3. B-score at 10 µM. CHT-expressing cells, membrane potential dye, choline response; stronger effect = lower value. 310,000 tested, 0.86% active;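 active means B-score over 3 SD under the library average, and starting fluorescence ratio not unusually high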;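 further: choline stimulus applied at its EC90 after an EC20 pre-addition; B-score computed on integrated fluorescence ratio after choline addition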
Target sequence (Q9GZV3 whole entry, looked up): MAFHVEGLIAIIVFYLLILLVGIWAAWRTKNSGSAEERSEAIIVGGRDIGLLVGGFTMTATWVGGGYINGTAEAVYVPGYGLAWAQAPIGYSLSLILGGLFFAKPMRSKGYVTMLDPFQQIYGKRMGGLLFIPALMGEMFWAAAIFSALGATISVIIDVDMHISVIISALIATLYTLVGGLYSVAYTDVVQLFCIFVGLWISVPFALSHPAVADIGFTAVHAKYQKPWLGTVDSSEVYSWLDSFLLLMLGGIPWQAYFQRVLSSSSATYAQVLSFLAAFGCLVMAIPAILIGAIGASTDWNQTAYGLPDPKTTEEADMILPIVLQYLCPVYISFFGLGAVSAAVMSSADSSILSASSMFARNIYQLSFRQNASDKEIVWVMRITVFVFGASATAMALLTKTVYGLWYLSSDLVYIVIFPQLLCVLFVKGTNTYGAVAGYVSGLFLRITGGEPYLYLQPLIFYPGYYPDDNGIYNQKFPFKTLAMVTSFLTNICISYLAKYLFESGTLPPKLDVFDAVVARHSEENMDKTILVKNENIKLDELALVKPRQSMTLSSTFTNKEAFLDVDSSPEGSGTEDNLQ
PolyA inhibitor = yeast polyadenylation inhibition. S. cerevisiae SKY197-pL101 polyadenylation reporter, beta-gal luminescence; efflux-impaired pdr1/pdr3 knockout yeast; score 100 = 6 SD above DMSO. activity score, % at 12 µM. 300,000 tested, 0.02% active;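 active means lowest replicate activity score at least 50, where 100 means six control SD above control mean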;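 further: yeast exposed to compound for 9 h at 30 °C; higher score means more reporter readthrough which indicates perturbed polyadenylation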
CHT PAM = human CHT allosteric activation | Q9GZV3 | CHT-expressing cells, membrane potential dye, choline EC20; stronger effect = higher value; LV-AA mutant CHT in HEK293 cells | B-score at 10 µM | 310,000 tested, 0.49% active | AID 488977;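 active means initial fluorescence not abnormally high and integrated response B-score, plate-corrected, over 3 SD above library mean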
T cruzi repl = T. cruzi replication inhibition; inhibition, % (no concentration beside the values); T. cruzi beta-gal in NIH3T3, luminescence, 90 h; 300,000 tested, 1.4% active; AID 1885;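 active means mean inhibition across valid replicates above about 55%, limit read from the data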;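 further: signal also drops with host cell toxicity which is not excluded here; 0% = plate median of DMSO wells and 100% = zero luminescence signal; higher percent means less beta-gal luminescence so fewer parasites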
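Material: NIH/3T3 host cells with β-galactosidase reporter T. cruzi; Input: 5,000 host fibroblasts per well; Medium: DMEM, 2% fetal bovine serum; Compound: 50 nL DMSO compound solution per well; Schedule: 3 h host attachment, then at least 90 h co-culture; Detection: luminescent β-galactosidase signal after 60 min lysis.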
CHT act confirm = confirmation of human choline transporter (CHT) activators; shares compounds with CHT PAM; CHT-expressing cells, membrane potential dye fluorescence (FDSS); % of choline EC20–EC90 response window; HEK293 expressing CHT LV-AA mutant; choline added at its EC20; activation, % at 10 µM; 2,500 tested, 91% active;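 active means primary screen active, with duplicate mean activation above negative control mean plus 3 SD, cut at about 11% in these data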
HEK293 MP dye = activity in parental HEK293 cells lacking CHT; shares compounds with CHT PAM; 2,500 tested, 62% active; ratio readout change at 10 µM, hits read low; membrane potential dye fluorescence (FDSS); measured after EC20 choline addition;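 active means duplicate-averaged ratio beyond 3 SD from buffer wells, up or down, though filed actives are nearly all decreases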
* = called active by the depositor; i = inactive; · = no result shown; ! = a repeat was not active. Sampled rows, rich in hits. Any-hit rate of the full collection: about 2.6%.

SMILES	CHT block	PolyA inhibitor	CHT PAM	T cruzi repl	CHT act confirm	HEK293 MP dye
CC1CCC(C(C)C)C(OC(=O)C[n+]2cc(-c3ccc(Cl)cc3)n3c2CCC3)C1 (stereo not given)	i	-10	14*	60*	83*	i
CC1CN(C(=S)Nc2cccc(Cl)c2)CC(C)O1 (stereo not given)	i	-9	i	-23	·	·
NCCCC[C@H]1CN=C(N)N1CCC12CC3CC(CC(C3)C1)C2	i	-21	8.5*	-4	54*	-58*
CCCC(=O)NC(c1ccc(N(C)C)cc1)c1c(O)ccc2ccccc12 (stereo not given)	i	3	i	2	·	·
CCn1c(/C=C/Nc2ccccc2)[n+](CC)c2cc(Cl)c(Cl)cc21	i	12	7*	-23	33*	-37*
CN(Cc1cccnc1)C(=O)c1cc(COc2ccc3c(c2)CCCC3)on1	i	5	i	39	2	i
Cc1cccc2c(=O)cc(C)n(CC(=O)N3CCOCC3)c12	i	1	10*	5	47*	i
CN1CCN(c2ccc([N+](=O)[O-])cc2NC(=O)c2cccs2)CC1	i	1	6.6*	22	52*	-82*
Cn1c(=O)c2c(nc(SCCN3CCOCC3)n2C)n(C)c1=O	i	-4	i	-10	51*	-51*
COc1ccc(C(CNS(=O)(=O)c2ccc(C)cc2)N2CCN(C)CC2)cc1 (stereo not given)	i	9	i	-8	·	·
Cc1ccc(CNC(=O)CCCCCNC(=O)N2CCn3c2nc2ccccc23)cc1	i	-1	i	1	·	·
CCc1ccc(-c2cc(C(=O)O)c3ccccc3n2)s1	i	-4	i	-6	·	·
CC(CCc1ccccc1)NC(=O)C(=O)c1c[nH]c2ccccc12 (stereo not given)	i	9	i	4	·	·
CC1(C)CC(N2CCCC2)=CC(=[N+]2CCCC2)C1	i	5	8.6*	67*	58*	-34*
COc1ccc(C2=NCCc3cc(OC)c(OC)cc32)cc1	i	10	7.5*	8	27*	-92*
Nc1nc(N2CCN(c3ccccn3)CC2)nc2ccccc12	i	12	i	9	26*	-42*
COc1ccc(C2c3cc(OC)c(OC)cc3CCN2C(=O)c2cccc([N+](=O)[O-])c2)cc1OC (stereo not given)	i	-1	i	20	29*	i
O=C(c1cc(-c2ccccc2O)on1)N1CCCCCC1	i	-11	i	-17	·	·
CC(=O)Oc1c(Br)cc(N(C(C)=O)S(=O)(=O)c2ccccc2)c2ccccc12	i	-20	i	1	·	·
COc1ccc(C(C)(C)NC(=O)C2CCC(=O)N(CCCN3CCCC3=O)C2)cc1 (stereo not given)	i	3	i	-3	·	·
COc1cc2nc(N3CCN(C(=O)c4ccco4)CC3)nc(N)c2cc1OC	i	-13	6.5*!	13	37*	-26*
CC(C)Cc1nc2ccccc2[nH]1	i	10	i	-7	·	·
CCC(=O)c1ccc(OCC(=O)OC(C)C(=O)N2CCc3ccccc32)cc1 (stereo not given)	i	2	i	-15	·	·
Nc1nonc1C(=O)NCCNCc1ccccc1OCc1ccccc1F	i	8	6.3*	10	16*	i
Cc1nn(-c2ccccc2)c(Cl)c1CN(C(=O)CCl)c1cccc2ccccc12	i	-20	9*	21	36*	i
SMILES	CHT block	PolyA inhibitor	CHT PAM	T cruzi repl	CHT act confirm	HEK293 MP dye
CC(C)CCN(C(=O)Cc1ccccc1F)c1c(N)n(Cc2ccccc2)c(=O)[nH]c1=O	i	-2	i	5	·	·
COc1cccc(OCC(=O)N(C)Cc2nc(-c3cccc(C)c3)no2)c1	i	1	i	2	·	·
Cc1nc(C)c(-c2csc(Nc3cccnc3)n2)s1	i	5	i	34	35*	-34*
Cc1ccc(OCC(=O)Nc2cccc(-c3nnc(-c4ccccc4)o3)c2)cc1	i	11	i	-56	·	·
Cc1[nH]c2ccccc2c(=O)c1CN1CCCCC1	i	-12	i	-5	·	·
Cc1cc(C)n2c(Br)c(CN3CCCC(C)C3)nc2n1 (stereo not given)	i	20	6.6*	-16	29*	-51*
COc1ccc(CCn2c(=N)c(C(=O)NC3CCCCC3)cc3c(=O)n4ccccc4nc32)cc1	i	9	i	34	43*	-48*
CCOC(=O)C1=C(C)N(C)C(=O)NC1c1c(O)ccc2ccccc12 (stereo not given)	i	14	i	0	·	·
C(=N\Nc1nn2cnnc2c2ccccc12)/c1ccco1	i	9	i	-1	35*	-28*
COc1ccccc1C1(O)C(=O)Nc2ccc(C)cc21 (stereo not given)	i	-4	i	-11	·	·
Cc1cc(N2CCOCC2)c2c(N)c(C)cc(C)c2n1	i	·	12*	·	58*	-78*
COc1ccc(Oc2nc3c(c(=O)n(C)c(=O)n3C)n2Cc2ccccc2)cc1	i	-6	i	-3	·	·
Cc1onc(-c2ccccc2Cl)c1C(=O)NCc1nnnn1-c1ccc(F)cc1	i	5	i	-9	·	·
CC1CN(CC(=O)Nc2cccc(C(=O)Nc3cccc(C(F)(F)F)c3)c2)CC(C)O1 (stereo not given)	i	-7	i	10	·	·
COc1ccccc1NC(=O)C[n+]1ccccc1C	i	-21	i	9	·	·
Cc1cc(N2CCCC2)nc2ccccc12	i	5	i	3	48*	-58*
CCn1c(C)[n+](CCOCC[n+]2c(C)n(CC)c3cc(Cl)c(Cl)cc32)c2cc(Cl)c(Cl)cc21	i	·	6.7*	·	31*	-49*
CN1CCN(c2nc3ccccc3nc2C(C#N)C(=O)OC2CCCCC2)CC1 (stereo not given)	i	-2	8.6*	42	44*	-48*
CNC(=O)Cn1c(C)cc(=O)c2cccc(C)c21	i	-5	10*	2	63*	-73*
COc1ccc(CNC(=S)Nc2ccc3nc(N4CCN(C)CC4)cc(C)c3c2)cc1	i	3	6.3*	37	32*	-37*
Cc1cc(C)c(-n2c(O)c(C=NCCN3CCOCC3)c(=O)[nH]c2=O)c(C)c1	i	-4	9.8*	-20	17*	i
O=C(CSc1ccc(-c2ccccn2)nn1)c1ccccc1	i	-7	i	6	·	·
CCNC(=O)CN(c1ccc(Oc2ccccc2)cc1)S(=O)(=O)c1ccccc1	i	13	i	3	·	·
CC(C)c1cc(CNC(=O)c2ccc(OC3CCN(Cc4ccccn4)CC3)cc2)on1	i	-10	i	46	·	·
Cc1ccn2c(NC(=O)c3ccccc3)c(-c3ccccc3)nc2c1	i	12	i	-3	30*	-48*
